Results: ChEMBL document CHEMBL4229550, “An antimycobacterial pleuromutilin analogue effective against dormant bacilli” (Bioorg Med Chem, 2018)
Converted amounts (≈) assume the structure as drawn. The source made the active and inactive calls. The rule behind the calls is not given here.

Assays:
Escherichia coli [1] = assay: Inhibition of protein translation/transcription in Escherichia coli S30 cell extract at 0.1 ug/ml using circular DNA with pBESTluc after 60 mins by luciferase reporter gene assay; assay type: functional
Method in brief: (§1)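 Coupled transcription/translation used E. coli S30 extract, amino acid mix and premix, with the pBESTluc template carrying firefly luciferase under the tac promoter. Compounds were added in DMSO and reactions were started with DNA. Incubation was 60 min at 37 °C, stopped on ice, and luciferase was read after adding assay substrate.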

[2] = tested on: Mycobacterium tuberculosis; assay: Antibacterial activity against replicating Mycobacterium tuberculosis H37Rv incubated for 15 days under aerobic condition by MABA; assay type: functional; details: 360 h, read-out: MIC100
Method in brief: (§2)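 Mtb H37Rv grown in 7H9/OADC at 37 °C with shaking to OD600 0.5. The 0.5-OD culture is exposed aerobically to serial dilutions for 15 days at 37 °C. Resazurin (0.02% stock) is then added for 4 h at 37 °C with shaking.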

[3] = tested on: Mycolicibacterium smegmatis; assay: Antibacterial activity against Mycobacterium smegmatis ATCC 607 incubated for 48 hrs under aerobic condition by MABA; assay type: functional; details: ATCC 607, 48 h, read-out: MIC100
Method in brief: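 Mid-log culture at OD 0.5 was incubated with serial dilutions aerobically at 37 °C for 48 h. Resazurin was then added from a 0.08% stock for 1 h. MIC100 was the lowest concentration that stayed blue; absorbance was also read at 570/600 nm.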

Streptococcus salivarius [4] = assay: Antibacterial activity against Streptococcus salivarius […] incubated for 24 hrs under aerobic condition by MABA; assay type: functional; details: read-out: MIC100
Method in brief: (§3)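 Resazurin was then added from a 0.08% stock for 1 h. MIC100 was the lowest concentration where the dye stayed blue (pink means growth). Absorbance was also read at 570 and 600 nm.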

Erythrocyte = assay: Hemolytic activity in sheep erythrocytes after 2 hrs; assay type: ADME, cell-based; details: Ovis aries
Method in brief: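 Washed heparinized sheep erythrocytes at 3% in buffer pH 7.4 were treated with 2–200 µg/mL for 2 h at 37 °C with gentle shaking. Triton X-100 (0.01–1%) was the positive control and PEG:H2O diluent the negative control. Released hemoglobin was read at OD540 and % hemolysis calculated against both controls.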

Enterococcus faecalis [5] = assay: Antibacterial activity against Enterococcus faecalis ATCC 19433 incubated for 24 hrs under aerobic condition by MABA; assay type: functional; details: ATCC 19433, 24 h, read-out: MIC100
Method in brief: (§4)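 Mid-log cultures at OD 0.5 were exposed to serial dilutions under aerobic conditions at 37 °C for 24 h. Resazurin was then added from a 0.08% stock for 1 h. MIC100 was the lowest concentration where the dye stayed blue (pink means growth). Absorbance was also read at 570 and 600 nm.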

Clostridioides difficile = assay: Bactericidal activity against Clostridium difficile ATCC 700057 incubated for 24 hrs […] by MABA; assay type: functional; details: ATCC 700057, 24 h
[6] = tested on: Mycobacterium tuberculosis; assay: Bactericidal activity against replicating Mycobacterium tuberculosis H37Rv incubated for 15 days under aerobic condition by MABA; assay type: functional; details: 360 h; method in brief: as §2
Bacillus subtilis [7] = assay: Bactericidal activity against Bacillus subtilis ATCC 6051 incubated for 24 hrs under aerobic condition by MABA; assay type: functional; details: ATCC 6051, 24 h
Staphylococcus aureus [8] = assay: Antibacterial activity against Staphylococcus aureus BAA 44 incubated for 24 hrs under aerobic condition by MABA; assay type: functional; details: BAA 44, 24 h, read-out: MIC100; method in brief: as §4
Staphylococcus aureus [9] = assay: Antibacterial activity against Staphylococcus aureus BAA 1683 incubated for 24 hrs under aerobic condition by MABA; assay type: functional; details: BAA 1683, 24 h, read-out: MIC100; method in brief: as §4
Staphylococcus aureus [10] = assay: Bactericidal activity against Staphylococcus aureus BAA 44 incubated for 24 hrs under aerobic condition by MABA; assay type: functional; details: BAA 44, 24 h
[11] = Half life in Sprague-Dawley rat liver microsomes at 500 ng/ml preincubated for 5 mins followed by NADPH addition by C-MS/MS analysis; assay type: ADME, microsome
[12] = tested on: Mycolicibacterium smegmatis; assay: Bactericidal activity against Mycobacterium smegmatis ATCC 607 incubated for 48 hrs under aerobic condition by MABA; assay type: functional; details: ATCC 607, 48 h
Acinetobacter baumannii [13] = assay: Bactericidal activity against Acinetobacter baumannii ATCC 19606 incubated for 24 hrs under aerobic condition by MABA; assay type: functional; details: ATCC 19606 = CIP 70.34 = JCM 6841, 24 h
Bacillus subtilis [14] = assay: Antibacterial activity against Bacillus subtilis ATCC 6051 incubated for 24 hrs under aerobic condition by MABA; assay type: functional; details: ATCC 6051, 24 h, read-out: MIC100; method in brief: as §4
Staphylococcus aureus [15] = assay: Bactericidal activity against Staphylococcus aureus BAA 1683 incubated for 24 hrs under aerobic condition by MABA; assay type: functional; details: BAA 1683, 24 h
Escherichia coli [16] = assay: Antibacterial activity against Escherichia coli ATCC 10798 incubated for 24 hrs under aerobic condition by MABA; assay type: functional; details: ATCC 10798, 24 h, read-out: MIC100; method in brief: as §4
[17] = tested on: Mycobacterium tuberculosis; assay: Antibacterial activity against Mycobacterium tuberculosis; assay type: functional; details: read-out: MIC100; method in brief: as §2
Enterococcus faecalis [18] = assay: Antibacterial activity against Enterococcus faecalis ATCC 349 incubated for 24 hrs under aerobic condition by MABA; assay type: functional; details: ATCC 349, 24 h, read-out: MIC100; method in brief: as §4
Escherichia coli [19] = assay: Inhibition of protein translation/transcription in Escherichia coli S30 cell extract at 0.5 ug/ml using circular DNA with pBESTluc after 60 mins by luciferase reporter gene assay; assay type: functional; method in brief: as §1
[20] = tested on: Mycobacterium tuberculosis; assay: Bactericidal activity against Mycobacterium tuberculosis H37Rv at 2 times MIC measured every 24 hrs up to 12 days by time kill assay relative to control; assay type: functional
Method in brief: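 Mid-log H37Rv (OD 0.5) is diluted to OD 0.25 and exposed at MIC, 2×MIC or 4×MIC. Every 24 h cultures are diluted 10- to 10,000-fold and plated on 7H10/OADC agar. Plates are incubated 15 days at 37 °C before colony counts.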

Staphylococcus aureus [21] = assay: Antibacterial activity against Staphylococcus aureus incubated for 24 hrs under aerobic condition by MABA; assay type: functional; details: read-out: MIC100; method in brief: as §3
Vero = assay: Cytotoxicity against African green monkey Vero cells assessed as reduction in cell viability after 72 hrs by MTT assay; assay type: cell-based; details: Chlorocebus sabaeus
Method in brief: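 Vero cells were grown in complete EMEM with 10% FBS and exposed for 72 h to 0.78–200 µg/mL. The medium was then swapped for phenol-red-free EMEM and MTT was added. Formazan absorbance was read at 570 nm to give IC50.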

Streptococcus pneumoniae [22] = assay: Bactericidal activity against Streptococcus pneumoniae ATCC 6301 incubated for 24 hrs under aerobic condition by MABA; assay type: functional; details: ATCC 6301, 24 h
Streptococcus pneumoniae [23] = assay: Antibacterial activity against Streptococcus pneumoniae ATCC 6301 incubated for 24 hrs under aerobic condition by MABA; assay type: functional; details: ATCC 6301, 24 h, read-out: MIC100; method in brief: as §4
Staphylococcus aureus [24] = assay: Antibacterial activity against Staphylococcus aureus BAA 2094 incubated for 24 hrs under aerobic condition by MABA; assay type: functional; details: BAA 2094, 24 h, read-out: MIC100; method in brief: as §3
[25] = Selectivity index, ratio of IC50 for African green monkey Vero cells to MIC100 for replicating Mycobacterium tuberculosis H37Rv by MABA; assay type: toxicity; details: read-out: Selectivity Index
Method in brief: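 Vero cells are cultured in EMEM with 10% FBS and exposed for 72 h to 0.78–200 µg/mL. Medium is switched to phenol-red-free EMEM, MTT is added, and formazan is read at 570 nm to give IC50. The selectivity index is Vero IC50 divided by the MABA MIC.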

Streptococcus salivarius [26] = assay: Bactericidal activity against Streptococcus salivarius ATCC 6301 incubated for 24 hrs under aerobic condition by MABA; assay type: functional; details: ATCC 6301, 24 h
Enterococcus faecalis [27] = assay: Bactericidal activity against Enterococcus faecalis ATCC 19433 incubated for 24 hrs under aerobic condition by MABA; assay type: functional; details: ATCC 19433, 24 h
Staphylococcus aureus [28] = assay: Antibacterial activity against Staphylococcus aureus ATCC 25923 incubated for 24 hrs under aerobic condition by MABA; assay type: functional; details: ATCC 25923, 24 h, read-out: MIC100; method in brief: as §4
Klebsiella pneumoniae [29] = assay: Antibacterial activity against Klebsiella pneumoniae ATCC 12019 incubated for 24 hrs under aerobic condition by MABA; assay type: functional; details: ATCC 12019, 24 h, read-out: MIC100; method in brief: as §4
Staphylococcus aureus [30] = assay: Bactericidal activity against Staphylococcus aureus ATCC 25923 incubated for 24 hrs under aerobic condition by MABA; assay type: functional; details: ATCC 25923, 24 h
Klebsiella pneumoniae [31] = assay: Bactericidal activity against Klebsiella pneumoniae ATCC 12019 incubated for 24 hrs under aerobic condition by MABA; assay type: functional; details: ATCC 12019, 24 h
Acinetobacter baumannii [32] = assay: Antibacterial activity against Acinetobacter baumannii ATCC 19606 incubated for 24 hrs under aerobic condition by MABA; assay type: functional; details: ATCC 19606 = CIP 70.34 = JCM 6841, 24 h, read-out: MIC100; method in brief: as §4
Staphylococcus aureus [33] = assay: Bactericidal activity against Staphylococcus aureus BAA 2094 incubated for 24 hrs under aerobic condition by MABA; assay type: functional; details: BAA 2094, 24 h
Escherichia coli [34] = assay: Bactericidal activity against Escherichia coli ATCC 10798 incubated for 24 hrs under aerobic condition by MABA; assay type: functional; details: ATCC 10798, 24 h
Enterococcus faecalis [35] = assay: Bactericidal activity against Enterococcus faecalis ATCC 349 incubated for 24 hrs under aerobic condition by MABA; assay type: functional; details: ATCC 349, 24 h
Staphylococcus aureus [36] = assay: Bactericidal activity against Staphylococcus aureus incubated for 24 hrs under aerobic condition by MABA; assay type: functional

## CC[C@]1(C)C[C@@H](OC(=O)CSC(C)(C)CNC(=O)[C@H](N)CC(C)C)[C@]2(C)[C@H](C)CC[C@]3(CCC(=O)[C@H]32)[C@@H](C)[C@@H]1O
Escherichia coli [1]
  inhibition: Active
[2]
  MIC: 0.78 µg/mL (≈ 1.34 µM)
[3]
  MIC: 6.25 µg/mL (≈ 10.8 µM)
Streptococcus salivarius [4]
  MIC: 0.4 µg/mL (≈ 0.689 µM)
Erythrocyte
  IC50: > 200 µM
Enterococcus faecalis [5]
  MIC: 12.5 µg/mL (≈ 21.5 µM)
Clostridioides difficile
  MBC: 1.56 µg/mL (≈ 2.69 µM)
[6]
  MBC: 0.77 µg/mL (≈ 1.33 µM)
Bacillus subtilis [7]
  MBC: 25 µg/mL (≈ 43 µM)
Staphylococcus aureus [8]
  MIC: > 25 µg/mL
Staphylococcus aureus [9]
  MIC: > 25 µg/mL
Staphylococcus aureus [10]
  MBC: > 25 µg/mL
[11]
  t1/2: < 5 min
[12]
  MBC: 25 µg/mL (≈ 43 µM)
Acinetobacter baumannii [13]
  MBC: 12.5 µg/mL (≈ 21.5 µM)
Bacillus subtilis [14]
  MIC: 12.5 µg/mL (≈ 21.5 µM)
Staphylococcus aureus [15]
  MBC: > 25 µg/mL
Escherichia coli [16]
  MIC: 12.5 µg/mL (≈ 21.5 µM)
[17]
  MIC: < 6.25 µg/mL
Enterococcus faecalis [18]
  MIC: > 25 µg/mL
Escherichia coli [19]
  inhibition: Active
[20]
  Activity: 100%
Staphylococcus aureus [21]
  MIC: 0.4 µg/mL (≈ 0.689 µM)
Vero
  IC50: 25 µg/mL (≈ 43 µM)
Streptococcus pneumoniae [22]
  MBC: > 25 µg/mL
Streptococcus pneumoniae [23]
  MIC: 25 µg/mL (≈ 43 µM)
Staphylococcus aureus [24]
  MIC: > 25 µg/mL
[25]
  selectivity ratio: 32
Streptococcus salivarius [26]
  MBC: > 25 µg/mL
Enterococcus faecalis [27]
  MBC: 25 µg/mL (≈ 43 µM)
Staphylococcus aureus [28]
  MIC: > 25 µg/mL
Klebsiella pneumoniae [29]
  MIC: 25 µg/mL (≈ 43 µM)
Staphylococcus aureus [30]
  MBC: > 25 µg/mL
Klebsiella pneumoniae [31]
  MBC: > 25 µg/mL
Acinetobacter baumannii [32]
  MIC: 9.38 µg/mL (≈ 16.1 µM)
Staphylococcus aureus [33]
  MBC: > 25 µg/mL
Escherichia coli [34]
  MBC: > 25 µg/mL
Enterococcus faecalis [35]
  MBC: > 25 µg/mL
Staphylococcus aureus [36]
  MBC: 0.8 µg/mL (≈ 1.38 µM)

## C=C[C@]1(C)C[C@@H](OC(=O)CSC(C)(C)CNC(=O)[C@H](N)CC(C)C)[C@]2(C)[C@H](C)CC[C@]3(CC[C@@H](O)[C@H]32)[C@@H](C)[C@@H]1O
Escherichia coli [1]
  inhibition: Active
[2]
  MIC: 3.06 µg/mL (≈ 5.27 µM)
[17]
  MIC: < 6.25 µg/mL
Escherichia coli [19]
  inhibition: Active
Vero
  IC50: 35 µg/mL (≈ 60.3 µM)
[25]
  selectivity ratio: 11.4

## CCCCCCCCCCCCC/C=C/C(=O)N[C@H]1[C@H](O[C@H]2O[C@H](CO)[C@@H](O)[C@H](O)[C@H]2NC(C)=O)O[C@H](CC(O)[C@H]2O[C@@H](n3ccc(=O)[nH]c3=O)[C@H](O)[C@@H]2O)[C@H](O)[C@@H]1O (stereo partly drawn)
[2]
  MIC: 12.5 µg/mL (≈ 14.8 µM)
Erythrocyte
  IC50: 15 µM
Vero
  IC50: 0.18 µg/mL (≈ 0.213 µM)
